The results in this text go back to ChEMBL document CHEMBL5620421, “2,6-Disubstituted 7-(naphthalen-2-ylmethyl)-7H-purines as a new class of potent antitubercular agents inhibiting DprE1” (Eur J Med Chem, 2023).

Assay [1] relates to Mycobacterium tuberculosis. In words: Antimycobacterial activity against isoniazid/ethambutol/rifampin/streptomycin/amikacin/gentamicin/clofazimine/ofloxacin […] MDR/XDR clinical isolate Mycobacterium tuberculosis PRAHA 1 assessed as inhibition of mycobacterial growth measured after 14 to 21 days of incubation by Sulas semisynthetic medium based assay. It is filed as functional, organism-based. Conditions: time 14-21 day. Put shortly:
(§1)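 Clinical MDR/XDR M. tuberculosis isolates were tested by the Sula's semisynthetic medium micromethod. Compounds in DMSO at 1000 to 0.5 μmol/L, in twofold-type steps. Incubation at 37 °C, read at 14 and 21 days. MIC99 is the lowest concentration inhibiting >99% of growth. Drug resistance or susceptibility of each isolate is to amikacin, clofazimine, gentamicin, ofloxacin, streptomycin and the others listed.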

Assay [2] deals with Mycobacterium tuberculosis. The assay is described as follows: Antimycobacterial activity against isoniazid/ethambutol/rifampin/streptomycin/amikacin/gentamicin/clofazimine/ofloxacin […] MDR/XDR clinical isolate Mycobacterium tuberculosis 7357/1998 assessed as inhibition of mycobacterial growth measured after 14 to 21 days of incubation by Sulas semisynthetic medium based assay. The settings on record: time 14-21 day. The format is functional, organism-based. Put shortly: as §1

Assay [3] has as its system Mycobacterium tuberculosis. The assay is described as follows: Antimycobacterial activity against isoniazid/ethambutol/rifampin/streptomycin/amikacin/gentamicin/clofazimine/ofloxacin […] MDR/XDR clinical isolate Mycobacterium tuberculosis 234/2005 assessed as inhibition of mycobacterial growth measured after 14 to 21 days of incubation by Sulas semisynthetic medium based assay. It is filed as functional, organism-based. The settings on record: time 14-21 day. Put shortly:
as §1

Assay [4] deals with Mycobacterium tuberculosis. In words: Antimycobacterial activity against isoniazid/ethambutol/rifampin/streptomycin/amikacin/gentamicin/clofazimine/ofloxacin […] MDR/XDR clinical isolate Mycobacterium tuberculosis 9449/2007 assessed as inhibition of mycobacterial growth measured after 14 to 21 days of incubation by Sulas semisynthetic medium based assay. It is filed as functional, organism-based. Conditions: time 14-21 day. Put shortly: as §1

The test system of assay [5] is Mycobacterium tuberculosis. In words: Antimycobacterial activity against isoniazid/ethambutol/rifampin/streptomycin/amikacin/gentamicin/clofazimine/ofloxacin […] MDR/XDR clinical isolate Mycobacterium tuberculosis 8666/2010 assessed as inhibition of mycobacterial growth measured after 14 to 21 days of incubation by Sulas semisynthetic medium based assay. The format is functional, organism-based. The settings on record: time 14-21 day. Put shortly:
as §1

In assay [6] the test system is Mycobacterium tuberculosis. The assay is described as follows: Antimycobacterial activity against isoniazid/ethambutol/rifampin/streptomycin/amikacin/gentamicin/clofazimine/ofloxacin […] MDR/XDR clinical isolate Mycobacterium tuberculosis PRAHA 4 assessed as inhibition of mycobacterial growth measured after 14 to 21 days of incubation by Sulas semisynthetic medium based assay. The format is functional, organism-based. The settings on record: time 14-21 day. Put shortly: as §1

Assay [7] concerns Mycobacterium tuberculosis. In words: Antibacterial activity against Mycobacterium tuberculosis H37Rv (ATCC 27294) assessed as inhibition of bacterial growth incubated for 14 days. Conditions: 336 h, time 14 day. It is filed as functional. Put shortly: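 Micromethod MIC in Sula's semisynthetic medium. MIC is the lowest concentration inhibiting >99% of the mycobacterial population. Isoniazid was the standard drug.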

Values after ≈ are worked out from the molar mass of the structure shown.

What is called MIC99 is the lowest concentration that inhibits either 99% of growth or 99% of the strains tested, depending on the study. Usually MIC stands for the lowest concentration found to suppress growth.

On to GENTAMICIN, for which the MIC99 in assay [1] turned out to be 1 µM; in assay [2], 1 µM; in assay [3] it was 0.25 µM; in assay [4], 1 µM; in assay [5], 2 µM; in assay [6] it was 0.5 µM.

As for `O=C1CCc2c(OC[C@]3(O)CCN(c4c(F)cc(Cl)cc4F)C[C@H]3O)ccc(F)c2N1` [QUABODEPISTAT], the MIC in assay [7] came to 0.5 ng/mL (≈ 1.09 nM).
